Activity calls are given as the source filed them. The calls are words filed in the database; no cut-off is given here.
biological target: T1, Inhibitor of nuclear factor kappa-B kinase subunit beta (Mus musculus) (UniProt O88351); test: Inhibition of IKKbeta in C57BL/6 mouse BMDM cells assessed as inhibition of TNFalpha-induced RelA phosphorylation at 25 uM after 5 mins by Western blot analysis; format: cell-based
T1 sequence (whole entry): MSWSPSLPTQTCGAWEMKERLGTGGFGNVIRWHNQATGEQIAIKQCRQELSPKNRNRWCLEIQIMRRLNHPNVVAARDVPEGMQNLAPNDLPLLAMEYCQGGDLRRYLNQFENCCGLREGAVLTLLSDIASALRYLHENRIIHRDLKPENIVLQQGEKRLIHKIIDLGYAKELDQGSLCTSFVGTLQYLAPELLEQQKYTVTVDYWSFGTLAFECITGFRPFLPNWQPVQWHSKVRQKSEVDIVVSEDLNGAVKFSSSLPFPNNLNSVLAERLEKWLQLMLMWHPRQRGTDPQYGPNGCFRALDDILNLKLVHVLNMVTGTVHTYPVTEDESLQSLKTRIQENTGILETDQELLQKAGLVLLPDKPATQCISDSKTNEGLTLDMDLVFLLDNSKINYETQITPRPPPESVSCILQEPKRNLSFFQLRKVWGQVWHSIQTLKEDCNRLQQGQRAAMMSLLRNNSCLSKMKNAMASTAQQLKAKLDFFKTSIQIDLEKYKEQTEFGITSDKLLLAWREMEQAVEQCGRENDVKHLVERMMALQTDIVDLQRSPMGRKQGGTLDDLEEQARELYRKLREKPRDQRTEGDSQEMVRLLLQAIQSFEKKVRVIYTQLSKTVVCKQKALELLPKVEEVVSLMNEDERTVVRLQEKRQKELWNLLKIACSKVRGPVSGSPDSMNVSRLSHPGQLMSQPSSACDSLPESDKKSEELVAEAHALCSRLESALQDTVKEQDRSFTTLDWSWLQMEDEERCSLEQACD
Summary of the method: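 C57BL/6 marrow-derived macrophages were cultured in 70% growth medium/30% L929-conditioned medium and refreshed 12-14 h before stimulation. Stimuli were TNF 40 ng/ml or LPS 100 ng/ml, ± compound at 25 μM from a 200x DMSO stock. Western blots tracked IKK, p38, IκBα and phospho-RelA. Results from three independent experiments were quantitated and normalized.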

Row | inhibition | SMILES
1 | inactive | O=C(CCCCCN1C(=O)CCC1=O)Oc1ccc2cc(C(C(=O)NCc3ccccc3)N(C(=O)Cc3ccc4c(c3)OCO4)C3CC3)ccc2c1 (configuration not stated)
2 | inactive | O=C(CCCCCN1C(=O)C=CC1=O)Oc1ccc2cc(C(C(=O)NCc3ccccc3)N(C(=O)Cc3ccc4c(c3)OCO4)C3CC3)ccc2c1 (configuration not stated)
3 | inactive | O=C(CCCCCCCC(=O)ON1C(=O)CCC1=O)Oc1ccc2cc(C(C(=O)NCc3ccccc3)N(C(=O)Cc3ccc4c(c3)OCO4)C3CC3)ccc2c1 (configuration not stated)

biological target: Toll-like receptor 2 (Mus musculus) (UniProt Q9QUN7); test: Inhibition of MyD88 recruitment to TLR2 in C57BL/6 mouse BMDM cells assessed as inhibition of HKSA-induced IkappaBalpha degradation up to 90 mins by Western blot analysis; format: cell-based
Summary of the method: (§1)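 Bone marrow macrophages from C57BL/6 mice, grown in 70% growth medium (DMEM, 10% FBS) plus 30% L929-conditioned medium and given fresh medium 12-14 h before stimulation. Stimuli: IL-1 40 ng/ml, HKSA ~10^8 cfu/ml, pI:pC 50 μg/ml or CpG 10 μg/ml, ± compound at 10 μM (final) added from a 200x DMSO stock. IκBα and p38 profiled by immunoblot. Three independent experiments, quantitated and normalized.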

Toll-like receptor 2 (Mus musculus), sequence (Q9QUN7 whole entry): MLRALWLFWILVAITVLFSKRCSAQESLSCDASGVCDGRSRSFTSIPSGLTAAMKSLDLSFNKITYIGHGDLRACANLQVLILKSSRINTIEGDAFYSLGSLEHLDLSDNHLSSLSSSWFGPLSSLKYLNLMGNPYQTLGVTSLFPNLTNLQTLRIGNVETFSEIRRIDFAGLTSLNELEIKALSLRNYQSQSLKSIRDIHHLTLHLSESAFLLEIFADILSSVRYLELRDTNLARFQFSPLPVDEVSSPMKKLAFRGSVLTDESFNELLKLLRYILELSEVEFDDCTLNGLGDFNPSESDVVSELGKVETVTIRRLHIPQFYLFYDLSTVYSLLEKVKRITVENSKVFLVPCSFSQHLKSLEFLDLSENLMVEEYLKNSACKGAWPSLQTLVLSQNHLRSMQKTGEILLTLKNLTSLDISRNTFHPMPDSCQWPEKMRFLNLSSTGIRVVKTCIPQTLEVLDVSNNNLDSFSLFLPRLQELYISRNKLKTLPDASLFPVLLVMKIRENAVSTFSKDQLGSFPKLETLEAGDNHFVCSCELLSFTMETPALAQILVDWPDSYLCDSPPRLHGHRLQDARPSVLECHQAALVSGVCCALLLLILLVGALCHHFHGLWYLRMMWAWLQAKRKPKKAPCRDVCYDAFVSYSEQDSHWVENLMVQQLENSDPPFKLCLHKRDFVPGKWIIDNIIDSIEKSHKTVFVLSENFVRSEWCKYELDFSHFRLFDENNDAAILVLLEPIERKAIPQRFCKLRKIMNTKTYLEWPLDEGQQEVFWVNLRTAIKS

Row | inhibition | SMILES
4 | Active | O=C(CCCCCN1C(=O)CCC1=O)Oc1ccc2cc(C(C(=O)NCc3ccccc3)N(C(=O)Cc3ccc4c(c3)OCO4)C3CC3)ccc2c1 (configuration not stated)
5 | Active | O=C(CCCCCN1C(=O)C=CC1=O)Oc1ccc2cc(C(C(=O)NCc3ccccc3)N(C(=O)Cc3ccc4c(c3)OCO4)C3CC3)ccc2c1 (configuration not stated)
6 | Active | O=C(CCCCCCCC(=O)ON1C(=O)CCC1=O)Oc1ccc2cc(C(C(=O)NCc3ccccc3)N(C(=O)Cc3ccc4c(c3)OCO4)C3CC3)ccc2c1 (configuration not stated)

biological target: T2, Toll-like receptor 3 (Mus musculus) (UniProt Q99MB1); test: Inhibition of TRIF recruitment to TLR3 in C57BL/6 mouse BMDM cells assessed as inhibition of pI:pC-induced IkappaBalpha phosphorylation up to 90 mins by Western blot analysis; format: cell-based; summary of the method: as §1
T2 sequence (whole entry): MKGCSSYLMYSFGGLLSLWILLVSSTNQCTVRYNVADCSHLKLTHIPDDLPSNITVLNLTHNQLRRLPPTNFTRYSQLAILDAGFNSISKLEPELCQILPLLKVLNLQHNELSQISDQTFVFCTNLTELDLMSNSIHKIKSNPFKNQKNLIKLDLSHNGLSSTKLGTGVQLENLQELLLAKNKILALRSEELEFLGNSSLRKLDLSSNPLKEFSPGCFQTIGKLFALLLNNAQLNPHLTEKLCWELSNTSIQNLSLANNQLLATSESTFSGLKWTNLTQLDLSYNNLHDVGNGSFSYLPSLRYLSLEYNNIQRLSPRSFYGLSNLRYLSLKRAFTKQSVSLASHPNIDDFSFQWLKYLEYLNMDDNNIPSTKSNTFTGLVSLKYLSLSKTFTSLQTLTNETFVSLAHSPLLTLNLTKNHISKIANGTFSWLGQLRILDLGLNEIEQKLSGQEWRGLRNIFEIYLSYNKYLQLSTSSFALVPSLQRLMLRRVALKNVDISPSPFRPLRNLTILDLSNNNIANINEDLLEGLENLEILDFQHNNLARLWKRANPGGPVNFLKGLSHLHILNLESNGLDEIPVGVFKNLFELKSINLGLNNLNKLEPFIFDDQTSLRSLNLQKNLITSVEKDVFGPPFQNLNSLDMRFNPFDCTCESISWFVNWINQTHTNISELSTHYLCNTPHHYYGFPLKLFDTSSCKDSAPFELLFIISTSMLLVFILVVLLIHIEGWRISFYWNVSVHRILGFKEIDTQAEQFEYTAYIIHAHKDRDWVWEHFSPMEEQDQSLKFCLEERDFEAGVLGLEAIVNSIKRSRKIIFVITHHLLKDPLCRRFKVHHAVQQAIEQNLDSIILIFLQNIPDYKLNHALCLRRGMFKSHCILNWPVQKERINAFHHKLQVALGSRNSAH

Row | inhibition | SMILES
7 | Active | O=C(CCCCCN1C(=O)CCC1=O)Oc1ccc2cc(C(C(=O)NCc3ccccc3)N(C(=O)Cc3ccc4c(c3)OCO4)C3CC3)ccc2c1 (configuration not stated)
8 | Active | O=C(CCCCCN1C(=O)C=CC1=O)Oc1ccc2cc(C(C(=O)NCc3ccccc3)N(C(=O)Cc3ccc4c(c3)OCO4)C3CC3)ccc2c1 (configuration not stated)
9 | Active | O=C(CCCCCCCC(=O)ON1C(=O)CCC1=O)Oc1ccc2cc(C(C(=O)NCc3ccccc3)N(C(=O)Cc3ccc4c(c3)OCO4)C3CC3)ccc2c1 (configuration not stated)

biological target: T1, Inhibitor of nuclear factor kappa-B kinase subunit beta (Mus musculus); test: Inhibition of IKKbeta in C57BL/6 mouse BMDM cells assessed as inhibition of LPS-induced IkappaBalpha degradation at 50 uM up to 90 mins by Western blot analysis; format: cell-based

Row | inhibition (active/not active) | SMILES
10 | inactive | O=C(CCCCCN1C(=O)CCC1=O)Oc1ccc2cc(C(C(=O)NCc3ccccc3)N(C(=O)Cc3ccc4c(c3)OCO4)C3CC3)ccc2c1 (configuration not stated)
11 | Active | O=C(CCCCCN1C(=O)C=CC1=O)Oc1ccc2cc(C(C(=O)NCc3ccccc3)N(C(=O)Cc3ccc4c(c3)OCO4)C3CC3)ccc2c1 (configuration not stated)
12 | Active | O=C(CCCCCCCC(=O)ON1C(=O)CCC1=O)Oc1ccc2cc(C(C(=O)NCc3ccccc3)N(C(=O)Cc3ccc4c(c3)OCO4)C3CC3)ccc2c1 (configuration not stated)

Reference: ChEMBL document CHEMBL2203171, “The use of small molecule probes to study spatially separated stimulus-induced signaling pathways” (Bioorg Med Chem Lett, 2012)
